High-throughput results (PubChem)
Insulin prom act = TRM-6 insulin promoter activation | TRM-6 cells (human fetal islet line), insulin promoter eGFP reporter, imaging; plate-scaled: unstimulated 0, stimulated control 100 | 0.81% of 130,000 active | activation, % at 2 µM;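 active = activation at 2 µM above a set limit, confirmed on inspection of the cell images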;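 note: share of cells whose green reporter signal exceeds an intensity cutoff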
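System – TRM-6 insulin promoter–eGFP reporter cells · Probe or stimulus – 0.75 µM tamoxifen as reporter inducer · Dosing – single-point 2 µM compound dose · Incubation – tamoxifen pre-incubation 15 h overnight, then compound exposure 48 h at 37 °C · Measured by – fixed-cell fluorescence microscopy, eGFP plus Hoechst · Evaluation – percent GFP-positive cells normalized to per-plate controls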
Numbers stand for hits; - = inactive; [ ] = another dose, or the depositor's remark. Many of the other results were omitted from the sample, so hits are more common in it than they were.

SMILES	Insulin prom act
COC(=O)c1ccc(NS(=O)(=O)c2ccc(SC)cc2)cc1	730
CC(C)(C)NC(=O)CSc1nncn1NCc1ccccc1	-
Cc1cc(C)cc(NC(=S)NCCSc2ccc(Cl)cc2)c1	-
COc1ccc(-c2nnc(SCC(=O)c3ccc[nH]3)n2-c2ccccc2)cc1	-
O=C(O)c1cccc(CSc2ncccn2)c1	-
Cc1cc(C)n(CCCNC(=O)c2ccc(S(=O)(=O)NCc3ccco3)cc2)n1	-
CCOc1[nH]n(-c2ccc(Cl)cc2)c(=O)c1C=Nc1ccc(C)cc1	-
CN(C)S(=O)(=O)c1cccc(NC(=S)NC(=O)C2CCCCC2)c1	-
CCOC(=O)C1CCCN(CCC(=O)Nc2cccc(C)c2)C1 (stereo unspecified)	-
O=C(CN1CCN(c2cccc(Cl)c2)CC1)N1CCCC1	-
COc1ccc(/C=C2/C(=O)N=C3SCCN32)cc1	-
COc1cccc(C(=O)NN/C(C)=C/C(=O)C(F)(F)C(F)(F)C(F)(F)F)c1	-
CNS(=O)(=O)c1cc(C(=O)NCc2ccco2)ccc1Cl	-
C/C(=N\NC(=O)CSCc1ccc([N+](=O)[O-])cc1)c1ccccc1O	-
Cn1c(N)c(C(=O)COC(=O)CNS(=O)(=O)c2ccc(Cl)c(Cl)c2)c(=O)n(C)c1=O	-
CCOc1ccc(N(CC(=O)Nc2ccccc2C(=O)NCc2ccco2)S(C)(=O)=O)cc1	-
COC(=O)C1=C(C)Nc2c(c(=O)n(C)c(=O)n2C)C1c1ccc(C)cc1 (stereo unspecified)	-
Cc1ccc(NC(=O)/C=C/c2ccc([N+](=O)[O-])s2)cc1	270.4
CC(C)OC(=O)c1c2nc3ccccc3nc2n2c1[nH]c(=O)c1ccccc12	-
N#Cc1ccccc1Cn1cc(/C=N/Nc2ccc([N+](=O)[O-])cn2)c2ccccc21	400.0
CCN1CCN(CCCNC(=O)c2ccc(/C=C3/Sc4ccccc4N(Cc4ccccc4F)C3=O)cc2)CC1	-
CCOC(=O)C(Cc1ccc(NC(=O)/C(=C\c2ccccc2)NC(=O)c2ccccc2)cc1)N1C(=O)c2ccccc2C1=O (stereo unspecified)	-
COc1ccc(N(C)C(=O)CCS(=O)(=O)c2cccc3nonc23)c(OC)c1	-
CNC(=O)Nc1ccccc1NC(=O)NC	-
CCN(CC)S(=O)(=O)c1ccc(C(=O)Nc2ccc(Cc3ccncc3)cc2)cc1	-
SMILES	Insulin prom act
COc1ccc(S(=O)(=O)N[C@@H](Cc2ccc(Cl)cc2)C(=O)N2CC[C@@]3(O)CCCC[C@H]3C2)cc1	-
N#Cc1c(N)nc2c(c1-c1ccncc1)CCCC2	-
Cc1cc(NC(=O)c2ccc(S(=O)(=O)N(C)C)cc2)no1	-
Cc1ccc(Nc2ncnc3ccccc23)cc1	421.4
CCn1c(SCC(=O)N2CCN(c3ccccc3)CC2)nnc1-c1ccncc1	-
COc1ccccc1NC(C)C(=O)Nc1ccc(C(C)=O)cc1 (stereo unspecified)	-
O=C(Nn1c(Cc2cccs2)nc2ccccc2c1=O)c1ccc(F)c(F)c1	418.8
COC(=O)c1[nH]c2ccc(C)cc2c1NC(=O)Nc1ccccc1OC	-
Fc1ccc(CSc2nncn2NCc2ccccc2)cc1	428
O=S(=O)(N1CCOCC1)n1c(Cc2ccccc2)nc2ccccc21	-
O=C(CSc1nc2ccccc2c(=O)n1NC(=O)c1ccccc1)c1ccccc1	-
C=C(C)CC(NCCc1ccccc1)c1ccco1 (stereo unspecified)	669.2[fluoresces]
CCN(CC)S(=O)(=O)c1cc(NC(=O)CN2C(=O)NC3(CCCc4ccccc43)C2=O)ccc1C (stereo unspecified)	-
Cc1cc(C)cc(Oc2ccc(N)cc2)c1	-
COc1ccc(-c2noc(CCC(=O)NCc3cccnc3)n2)cc1OC	-
COc1ccc(S(=O)(=O)N2CCOCC2)cc1NC(=O)COc1cccnc1[N+](=O)[O-]	-
Cn1cc(/C=N/NC(=O)COc2ccccc2[N+](=O)[O-])c2ccccc21	-
O=C(C1=C(O)C(=O)N(CCCN2CCOCC2)C1c1ccccn1)c1cc2ccccc2o1 (stereo unspecified)	-
O=C(OCc1cnc(Cl)s1)c1cccc(Cl)c1Cl	-
CCN(CC)c1ccc(NC(=O)Nc2ccc(C(C)=O)cc2)cc1	-
CNc1nc(Oc2ccc(C(=O)OC)cc2)nc(SC)n1	494
O=C(Nc1ccc(Cl)cn1)C1CCCN1S(=O)(=O)c1ccccc1 (stereo unspecified)	-
CC(C)Cn1c(N)c(C(=O)CSc2ccc3c(c2)OCCO3)c(=O)n(C)c1=O	167.7
S=C(Nc1ccc2cn[nH]c2c1)Nc1ccccc1Cl	-
COc1ccc(CN2CC(C(=O)NCCC3=CCCCC3)CC2=O)cc1 (stereo unspecified)	-
SMILES	Insulin prom act
Cc1ccc(C(=O)Nc2c3c(nn2C(C)(C)C)CS(=O)(=O)C3)cc1C	-
CC(=O)c1ccc(N2CCN(C(=O)CCCn3c(=S)[nH]c4cc5c(cc4c3=O)OCO5)CC2)cc1	136.4
Clc1cncc(Cl)c1NNc1c2ccccc2nc2ccccc12	-
CCOC(=O)c1c(NC(=O)CN2CCOCC2)sc(C(=O)NC)c1C	-
O=C(N1CCOCC1)N1CCN(C(=O)N(c2ccccc2)c2ccccc2)CC1	-
CCOC(=O)C(C)Sc1nnc(-c2ccccc2O)n1Cc1ccccc1 (stereo unspecified)	-
CCCCCCCOc1ccc(OC(=O)c2cccnc2)cc1	-
CCOC(=O)CC1C(=O)NCCN1Cc1ccc(OC)c(OC)c1 (stereo unspecified)	-
CN1/C(=C\C=Nc2ccc3ccccc3c2)C(C)(C)c2ccccc21	-
CSc1ccc(/C=N/NC(=O)c2ccc(C)c(C)c2)cc1	-
CCOc1ccc2c(c1)/C(=C(\C(Cl)=C(Cl)Cl)[N+](=O)[O-])N2	376.5
CCOc1ccc(C(C)NC(=O)c2cccc(F)c2)cc1 (stereo unspecified)	-
CCn1cc(Br)c(C(=O)NN)n1	-
O=C(NNS(=O)(=O)c1ccc(Cl)cc1)c1cc(-c2ccccc2)nc2ccccc12	-
CCN(C(=O)CCc1nc(-c2ccccc2F)no1)c1cc(OC)ccc1OC	-
CC(=NCCCN(C)C)C1=C(O)c2ccccc2C1=O	-
CCCN1C(=O)C(O)(C2CC(=O)CC(C)(C)O2)c2ccccc21 (stereo unspecified)	-
COc1cc2c(cc1OC)C(C(=O)Nc1cccc(C)n1)C(c1cccnc1)N(C)C2=O (stereo unspecified)	-
CCOc1ccc(NC(=O)Cn2c(=O)oc3ccccc32)cc1	-
CC(Cc1ccccc1)C(=O)NCc1ccncc1 (stereo unspecified)	-
C=CCn1cc(C(=O)N2CCc3ccccc3C2)c(=O)c2cc(S(=O)(=O)N(CC)CC)ccc21	400
O=C1CCCC(=O)N1c1ccc(N2CCN(c3ccc([N+](=O)[O-])cc3)CC2)c([N+](=O)[O-])c1	-
O=C(NCc1cccnc1)c1cccn1-c1ncc(C(F)(F)F)cc1Cl	-
CN(C)CC(O)COC(c1ccccc1)c1ccccc1 (stereo unspecified)	-
COc1ccc(S(=O)(=O)Nc2cc([N+](=O)[O-])ccc2OC)cc1	-
SMILES	Insulin prom act
Cc1ccc(C)c(N(CC(=O)NN=C2CCN(C)CC2)S(=O)(=O)c2ccccc2)c1	-
Cc1[nH]n2c(=O)c3c(nc2c1-c1ccccc1)CCC3	-
Cc1ccc(/C(O)=C2/C(=O)C(=O)N(CCN3CCOCC3)C2c2ccccn2)cc1 (stereo unspecified)	850
CCCCNC(=O)C1CC(c2ccccc2[N+](=O)[O-])=NO1 (stereo unspecified)	161.3
O=C(O)/C=C/C(=O)NCCc1ccccc1	321.4
O=C(NCCc1cccs1)C1CC(c2ccc([N+](=O)[O-])cc2)=NO1 (stereo unspecified)	-
CC1=NN(c2ccccc2)C(=O)/C1=C/C=C/c1ccc(N(C)C)cc1	-
Cc1ccc(/C=C/C(=O)NCCc2c[nH]c3ccccc23)o1	467
